# E coli RNAP: E. coli RNAP inhibitors, biochemical | DNA-directed RNA polymerase subunit beta (Escherichia coli (strain K12)), P0A8V2 | E. coli RNA polymerase, fluorescence transcription assay | inhibition, %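 (tested at 10 µM)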 | 62,000 tested, 0.2% active | AID 559, 2006; in the data active = inhibition above about 20%
# Ecoli tolC: growth inhibitors of E. coli tolC mutant, primary screen, strain BW25113 ΔtolC::kan, 384-well | OD615 | growth inhibition, % at 10 µM (by protocol) | 65,000 tested, 2.2% active;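 active = growth inhibition at or above a cutoff equal to the mean over every tested compound plus 3 SD, cut at about 60% in these data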;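 also: growth measured after 20 h incubation at 37 °C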
#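 Assay system: tolC-deleted E. coli BW25113. Medium: kanamycin-containing LB broth (50 µg/mL). Dosing: 10 µM final, single dose. Timing: bacterial growth with compound for 20 h at 37 °C. Detection: A615 absorbance measurement. Read-out basis: growth inhibition in percent.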
# AP complement: alternative complement pathway inhibitors, primary screen, biochemical, ELISA, human serum, orthogonally pooled compounds; LPS-coated ELISA, C3 deposition; tested in compound mixtures; inhibition, % at 5 µM; 62,000 tested, 0.08% active;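 active = inhibition above 30% in each of the two pooled mixtures holding the compound, so the lower value exceeds 30%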
#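 Test system: human serum alternative complement pathway, C3 deposition on LPS-coated wells; also added: Plate-bound LPS; doses: 5 µM per compound in ten-compound mixtures; schedule: 1 h at 37 °C; detection: Anti-C3 ELISA, OD 450 nm; evaluation: percent inhibition of C3 deposition onto LPS; repeats: two pool placements per compound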
# MMP13 inh: human MMP13 inhibitors, primary screen, biochemical, FRET peptide cleavage. inhibition, % at 4 µM. AID 570, 2006. MMP-13 fTHP FRET cleavage, Mca fluorescence. 65,000 tested, 0.07% active;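 active = inhibition above the mean of compound-free control plate wells plus 3 SD, cut at about 14% in these data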
# E coli WT exp: growth inhibitors of wild-type E. coli, primary screen, strain BW25113, expanded library, OD600 | OD600 absorbance | growth inhibition, % at 100 µM | 98,000 tested, 0.15% active | AID 710, 2007;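 active = growth inhibition above about 50% at one test dose, limit read from the data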;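 also: growth measured after 20 h incubation at 37 °C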
# BAP1 inh: inhibitors of BAP1 deubiquitinase, primary screen, biochemical, Ub-AMC fluorescence, kinetic | Ubiquitin carboxyl-terminal hydrolase BAP1 (Homo sapiens), Q92560 | recombinant BAP1, Ub-AMC hydrolysis fluorescence kinetic; active compounds read low | AID 436, 2006 | calls only at 20 µM | 72,000 tested, 0.48% active;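 active = activity remaining at or below 50% of control, provided the compound also passes the data quality filters; inactive = the rest, including low values that fail the filters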
# BAP1 inh confirm: BAP1 deubiquitinase inhibitors, hit retest, confirmation, orthogonal assay, biochemical, Ub-ethyl ester substrate, HPLC readout; 310 tested, 8% active; AID 753, 2007; % of control activity, % at 20 µM; purified BAP1, Ub-ethyl ester hydrolysis; active compounds read low; shares compounds with BAP1 inh;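 active = percent of control activity at or below 60%; inconclusive = HPLC trace unusable from injection failure or solvent front hiding peaks; inactive = the rest, plus ubiquitin peak ratio over a set limit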
# A number is an active result; n = inactive; u = inconclusive; x = no result shown; + = active, no number. Shown is part of a subset that was picked to be rich in hits.
SMILES,E coli RNAP,Ecoli tolC,AP complement,MMP13 inh,E coli WT exp,BAP1 inh,BAP1 inh confirm
COc1nc2c(C)cccc2cc1-c1noc(-c2ccco2)n1,n,n,n,n,n,+,n
COc1ccc(-c2nn(C)c(=O)c3ccccc23)cc1NC(=O)Cn1nc(C)c2ccccc2c1=O,n,n,n,n,n,+,n
CCOC(=O)c1sc(=NC(=O)c2ccc(OC)c(OC)c2)n(C)c1C,n,n,n,n,n,+,u
Cc1c(N2C(=O)c3ccc4c5c(ccc(c35)C2=O)CC4)c(=O)n(-c2ccccc2)n1C,n,n,n,n,n,+,n
O=C(O)c1oc2ccc(Br)cc2c1-n1cccc1,x,n,n,n,x,+,n
COCCn1c(-c2ccc(OC)cc2)cnc1SCC(=O)Nc1cccc2ccccc12,x,x,x,x,n,x,x
Cc1nnc2n(C3CCCCC3)c(=O)c3c4c(sc3n12)CCC4,n,n,n,n,n,n,x
O=C(COc1ccc(Cl)cc1)Nc1nnc(-c2ccc3c(c2)CCCC3)o1,n,100.0,n,n,n,+,n
Cc1cc(C(=O)NCc2cc(C(=O)O)oc2C)c(C)o1,n,n,n,n,n,+,n
Cc1cccc2cc(CN(Cc3cccs3)Cc3nnnn3Cc3ccccc3)c(=O)[nH]c12,n,n,n,n,n,+,n
O=C(CCCSc1nc2ccccc2s1)NCc1ccco1,n,n,n,n,n,x,x
O=C(c1nn2c(c1Br)NC(c1ccco1)CC2C(F)(F)F)N1CCN(Cc2ccccc2)CC1 (centres undefined),x,x,x,x,x,n,x
Cc1nc(Nc2cccc(C(F)(F)F)c2)nc2c1C(=O)CC(C)C2 (centres undefined),n,n,n,n,n,+,n
N#Cc1ccccc1Cn1c(=O)n(C2CCCC2)c(=O)c2ccccc21,x,x,x,x,n,x,x
CCN1C(=O)c2cccc3c(NC(=O)c4ccc(S(=O)(=O)N(C)c5ccccc5)cc4)ccc1c23,x,x,x,x,x,n,x
COc1ccc(OC)c(NC(=O)c2cc(-c3ccc(C)cc3O)n[nH]2)c1,n,n,n,n,n,+,n
Cc1cc(C)c2cc(CN(Cc3ccc4c(c3)OCO4)Cc3nnnn3Cc3ccco3)c(=O)[nH]c2c1,n,n,n,n,n,n,x
CC(C)NS(=O)(=O)c1ccc(OCC(=O)N2CCCC2)c(Cl)c1,x,x,x,x,n,x,x
O=c1[nH]c2cc3c(cc2cc1CN(Cc1ccccc1)Cc1nnnn1Cc1ccco1)OCCO3,n,n,n,n,n,n,x
CCC(=O)Nc1cc(-c2nn(C)c(=O)c3ccccc23)ccc1OC,n,n,n,n,n,n,x
COc1ncnc2c1cnn2-c1ccccc1,x,x,x,x,n,x,x
CCc1ccc2[nH]c(=O)c(CN(Cc3ccccc3)Cc3nnnn3Cc3ccco3)cc2c1,n,n,n,n,n,+,n
CCCCCCC(=O)N1CCN(c2cc3c(cc2F)c(=O)c(C(=O)O)cn3CC)CC1,n,n,x,n,x,n,x
Cc1cccc(-c2cc3nc4c(c(N5CCOCC5)n3n2)CCCC4)c1,n,84.7,n,n,n,+,n
O=C(Nc1ccccc1)c1ccccc1O,n,n,n,n,n,n,x
Clc1ccc(C2Nc3ccccc3-n3cccc32)cc1 (centres undefined),n,n,n,n,n,+,n
CN(C)c1nc(C(=O)Nc2ccccc2)nc(N(C)C)n1,x,n,x,n,n,n,x
COc1cc(-c2cc(C(F)(F)F)n3ncc(C(=O)Nc4ccc(Cl)cc4)c3n2)cc(OC)c1OC,x,x,x,x,x,n,x
O=[N+]([O-])c1cc(-n2cnnn2)ccc1Cl,x,x,x,x,x,n,x

# Screens as filed in PubChem.
